Measured values reported in ChEMBL document CHEMBL1153353, “Probing of the cis-5-phenyl proline scaffold as a platform for the synthesis of mechanism-based inhibitors of the Staphylococcus aureus sortase SrtA isoform” (Bioorg Med Chem, 2009).
Calls of active or inactive are those of the source. The calls are words filed in the database; no cut-off is given here.

What follows are molecules tested against T1, Sortase A (Staphylococcus aureus) (UniProt Q9S446) (assay: Inhibition of 6-His tagged Staphylococcus aureus recombinant sortase delta N24 expressed in Escherichia coli BL21 (DE3) at 5 mM).
T1 sequence (whole entry): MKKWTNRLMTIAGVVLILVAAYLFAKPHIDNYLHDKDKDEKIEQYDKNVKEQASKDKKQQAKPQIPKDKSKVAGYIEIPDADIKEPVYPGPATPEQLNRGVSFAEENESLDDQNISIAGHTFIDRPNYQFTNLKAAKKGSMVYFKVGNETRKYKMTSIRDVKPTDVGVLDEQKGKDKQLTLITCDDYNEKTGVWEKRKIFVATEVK
Method in brief: (§1)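 His6-SrtAΔN24 (1 μM) was pre-incubated with inhibitor for 30 min at 37°C in 300 mM Tris pH 7.5, 150 mM NaCl, 5 mM CaCl2, 0.1% CHAPS and 2% DMSO. The reaction was started with 2 mM Abz-LPETG-Dap(DNP)-NH2 plus 2 mM NH2-Gly5-OH, run 30 min at 37°C, and quenched with 1.2 M HCl. Substrate and product were separated by reverse-phase HPLC and read at 355 nm. Percent substrate conversion came from peak areas.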
With `C=CS(=O)(=O)[C@H]1C[C@@H](C(=O)OC)N[C@H]1c1ccccc1` (racemic) the Activity was “Active”.
With `C=CS(=O)(=O)[C@H]1C[C@@H](C(=O)OC)N[C@H]1c1cccc(F)c1` (racemic) the Activity was “Active”.
`C=CS(=O)(=O)[C@H]1C[C@@H](C(=O)OC)N[C@H]1c1ccccc1F` (racemic) was tested, and the Activity was “Active”.
For `COC(=O)[C@@H]1C[C@@H](C#N)[C@H](c2cccc(Cl)c2)N1` (racemic), the Activity was “inactive”.
With `COC(=O)[C@@H]1C[C@@H](C#N)[C@H](c2cccc(F)c2)N1` (racemic) the Activity was “inactive”.
For `COC(=O)[C@@H]1C[C@@H](C#N)[C@H](c2cccc(F)c2F)N1` (racemic), the Activity was “inactive”.
With `COC(=O)[C@@H]1C[C@@H](C#N)[C@H](c2ccccc2)N1` (racemic) the inhibition was 20%.
For `COC(=O)[C@@H]1C[C@@H](C#N)[C@H](c2ccccc2F)N1` (racemic), the inhibition was 20%.
`COC(=O)[C@@H]1C[C@H](C#N)[C@H](c2cccc(Cl)c2)N1` (racemic) gave an inhibition of 20%.
`COC(=O)[C@@H]1C[C@H](C#N)[C@H](c2cccc(F)c2)N1` (racemic) was tested, and the Activity was “inactive”.
With `COC(=O)[C@@H]1C[C@H](C#N)[C@H](c2cccc(F)c2F)N1` (racemic) the Activity was “inactive”.
`COC(=O)[C@@H]1C[C@H](C#N)[C@H](c2cccc(F)c2F)N1C` (racemic) was tested, and the Activity was “inactive”.
For `COC(=O)[C@@H]1C[C@H](C#N)[C@H](c2ccccc2)N1` (racemic), the Activity was “inactive”.
With `COC(=O)[C@@H]1C[C@H](C#N)[C@H](c2ccccc2)N1C` (racemic) the Activity was “inactive”.
In the case of `COC(=O)[C@@H]1C[C@H](C#N)[C@H](c2ccccc2F)N1` (racemic), the inhibition is reported as 20%.
For `COC(=O)[C@@H]1C[C@H](C#N)[C@H](c2ccccc2F)N1C` (racemic), the inhibition was 20%.
In the case of `COC(=O)[C@]1(C)C[C@@H](C#N)[C@H](c2ccc(Cl)cc2)N1` (racemic), the Activity is reported as “inactive”.
In the case of `COC(=O)[C@]1(C)C[C@@H](C#N)[C@H](c2ccccc2C)N1` (racemic), the Activity is reported as “inactive”.
In the case of `COC(=O)[C@]1(C)C[C@@H](C#N)[C@H](c2ccccc2Cl)N1` (racemic), the Activity is reported as “inactive”.
For `COC(=O)[C@]1(C)C[C@H](C#N)[C@H](c2ccc(Cl)cc2)N1` (racemic), the Activity was “inactive”.
With `COC(=O)[C@]1(C)C[C@H](C#N)[C@H](c2ccccc2C)N1` (racemic) the Activity was “inactive”.
In the case of `COC(=O)[C@]1(C)C[C@H](C#N)[C@H](c2ccccc2C)N1C` (racemic), the Activity is reported as “inactive”.
For `COC(=O)[C@]1(C)C[C@H](C#N)[C@H](c2ccccc2Cl)N1` (racemic), the Activity was “inactive”.
In the case of `COC(=O)[C@]1(C)C[C@H](C#N)[C@H](c2ccccc2Cl)N1C` (racemic), the inhibition is reported as 20%.
In the case of `Cc1cn(C[C@@H]2C[C@H](C#N)[C@H](c3ccccc3)N2C)c(=O)[nH]c1=O` (racemic), the Activity is reported as “inactive”.

These molecules were tested against T2, Sortase A (Staphylococcus aureus, UniProt Q9S446) (assay: Inhibition of 6-His tagged Staphylococcus aureus recombinant sortase delta N24 expressed in Escherichia coli BL21 (DE3)).
T2 sequence (Q9S446 whole entry): T1 sequence (whole entry)
Method in brief: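 N-terminally His6-tagged SrtA lacking residues 1-24, Ni-chelate purified. 1 μM enzyme pre-incubated with inhibitor 30 min at 37°C, then 2 mM Abz-LPETG-Dap(DNP)-NH2 plus 2 mM NH2-Gly5-OH added. Buffer: 300 mM Tris pH 7.5, 150 mM NaCl, 5 mM CaCl2, 0.1% CHAPS, 2% DMSO. Ran 30 min at 37°C, HCl-quenched. Reverse-phase HPLC at 355 nm gave substrate-to-product conversion, relative to uninhibited controls.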
`CN(C)C(=N)N.O=C(NCCSSCCNC(=O)/C(Cc1ccc(S(=O)(=O)O)c(Br)c1)=N/O)/C(Cc1ccc(O)c(Br)c1)=N/O` gave an IC50 of 48.3 µM.
With `C=CS(=O)(=O)[C@H]1C[C@@H](C(=O)OC)N[C@H]1c1ccccc1` (racemic) the IC50 was 850 µM.
In the case of `C=CS(=O)(=O)[C@H]1C[C@]2(C(=O)OC)CCC(=O)N2[C@H]1c1ccc(OC)c(OC)c1` (racemic), the IC50 is reported as 2680 µM.
`C=CS(=O)(=O)[C@H]1C[C@]2(C(=O)OC)CCC(=O)N2[C@H]1c1cccnc1` (racemic) was tested, and the IC50 was 2470 µM.
With `C=CS(=O)(=O)[C@H]1C[C@@H](C(=O)OC)N[C@H]1c1cccc(F)c1` (racemic) the IC50 was 1040 µM.
Work on `C=CS(=O)(=O)[C@H]1C[C@@](CCC(=O)OC)(C(=O)OC)N[C@H]1c1cccnc1` (racemic) yielded an IC50 of 1860 µM.
With `C=CS(=O)(=O)[C@H]1C[C@]2(C(=O)OC)CCC(=O)N2[C@H]1c1ccccc1` (racemic) the IC50 was 2200 µM.
For `C=CS(=O)(=O)[C@H]1C[C@@H](C(=O)OC)N[C@H]1c1ccccc1F` (racemic), the IC50 was 1320 µM.
`C=CS(=O)(=O)[C@H]1C[C@@](CCC(=O)OC)(C(=O)OC)N[C@H]1c1ccc(OC)c(OC)c1` (racemic) was tested, and the IC50 was greater than 5000 µM.
`C=CS(=O)(=O)c1ccccc1` [(ETHENYLSULFONYL)BENZENE] was tested, and the IC50 was 736 µM.
With `COc1cc(/C=C/C(=O)CC(=O)/C=C/c2ccc(O)c(OC)c2)ccc1O` [CURCUMIN] the IC50 was 37.5 µM.
Work on `O=c1c(O)c(-c2ccc(O)cc2O)oc2cc(O)cc(O)c12` [MORIN] yielded an IC50 of 37.4 µM.

The molecules below were run against T1, Sortase A (Staphylococcus aureus) (assay: Inhibition of 6-His tagged Staphylococcus aureus recombinant sortase delta N24 expressed in Escherichia coli BL21 (DE3) at 1 mM).
Method in brief: as §1
Molecule `Cc1cn(C[C@@H]2C[C@H](C#N)[C@H](c3ccccc3)N2C)c(=O)[nH]c1=O` (racemic) has an inhibition of 6%.
